Laboratory results as given in ChEMBL document CHEMBL2177065, “14-Alkoxy- and 14-acyloxypyridomorphinans: μ agonist/δ antagonist opioid analgesics with diminished tolerance and dependence side effects” (J Med Chem, 2012).
Active and inactive are the calls of the source.

Key:
[1] = Agonist activity at delta opioid receptor expressed in rat/mouse NG108-15 cells assessed as [35S]GTPgammaS binding by scintillation counting analysis relative to DADLE; type: functional, cell-based
In short: (§1)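 NG108-15 cell membranes (50 µg protein), 3 h at 25 °C, pH 7.4 Tris buffer with 100 mM NaCl, 10 mM MgCl2, 1 mM EDTA, 1 mM DTT, 0.1% BSA, GDP 40 µM and [35S]GTP-γ-S 50 pM. Nonspecific binding with 40 µM GTP-γ-S; filtration and scintillation counting. Stimulation = (S−B)/B×100, with Emax relative to DADLE. Curves were ten points, ≥3 experiments pooled. Ke was taken from the shift in standard agonist EC50.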

[2] = target: T1, Kappa-type opioid receptor (Homo sapiens, UniProt P41145); assay: Agonist activity at human kappa opioid receptor expressed in CHO cells assessed as [35S]GTPgammaS binding by scintillation counting analysis; type: functional, cell-based
In short: (§2)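 Human KOR or MOR in CHO cell membranes (50 µg protein), 3 h at 25 °C, pH 7.4 Tris buffer with 100 mM NaCl, 10 mM MgCl2, 1 mM EDTA, 1 mM DTT, 0.1% BSA, GDP 40 µM and [35S]GTP-γ-S 50 pM. Stimulation = (S−B)/B×100, with Emax relative to U69,593 (KOR) or DAMGO (MOR). Curves were ten points, ≥3 experiments pooled. Antagonist Ke was taken from the shift in standard agonist EC50.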

Mu-type opioid receptor [3] = target: T2, Mu-type opioid receptor (Homo sapiens, UniProt P35372); assay: Agonist activity at human mu opioid receptor expressed in CHO cells assessed as [35S]GTPgammaS binding by scintillation counting analysis; type: functional, cell-based; in short: as §2
[4] = tested on: Delta-type opioid receptor; assay: Antagonist activity at delta opioid receptor expressed in rat/mouse NG108-15 cells assessed as [35S]GTPgammaS binding by scintillation counting analysis; type: functional, cell-based; in short: as §1
Homo sapiens [5] = species on record: Homo sapiens; assay: Selectivity ratio of Ki for human kappa opioid receptor to Ki for human delta opioid receptor
Mu-type opioid receptor [6] = target: T2, Mu-type opioid receptor; assay: Displacement of [3H]DAMGO from human mu opioid receptor expressed in CHO cells by scintillation counting analysis; type: cell-based
[7] = target: T1, Kappa-type opioid receptor; assay: Agonist activity at human kappa opioid receptor expressed in CHO cells assessed as [35S]GTPgammaS binding by scintillation counting analysis relative to U69,593; type: functional, cell-based; in short: as §2
[8] = target: T3, Delta-type opioid receptor (Homo sapiens, UniProt P41143); assay: Displacement of [3H]DADLE from human delta opioid receptor expressed in CHO cells by scintillation counting analysis; type: cell-based
[9] = target: T1, Kappa-type opioid receptor; assay: Displacement of [3H]U69,593 from human kappa opioid receptor expressed in CHO cells by scintillation counting analysis; type: cell-based
Mu-type opioid receptor [10] = target: T2, Mu-type opioid receptor; assay: Agonist activity at human mu opioid receptor expressed in CHO cells assessed as [35S]GTPgammaS binding by scintillation counting analysis relative to DAMGO; type: functional, cell-based; in short: as §2
Homo sapiens [11] = species on record: Homo sapiens; assay: Selectivity ratio of Ki for human mu opioid receptor to Ki for human delta opioid receptor
[12] = tested on: Delta-type opioid receptor; assay: Agonist activity at delta opioid receptor expressed in rat/mouse NG108-15 cells assessed as [35S]GTPgammaS binding at 10 uM by scintillation counting analysis; type: functional, cell-based; in short: as §1
Mu-type opioid receptor [13] = target: T2, Mu-type opioid receptor; assay: Agonist activity at human mu opioid receptor expressed in CHO cells assessed as [35S]GTPgammaS binding at 10 uM by scintillation counting analysis; type: functional, cell-based; in short: as §2
Mus musculus [14] = assay: Antinociceptive activity in ICR mouse assessed as warm-water tail-withdrawal latency at 10 nmol, icv by tail flick assay; type: functional
In short: (§3)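 Male ICR mice dosed i.c.v. in 5 µL (test compounds in 100% DMSO, morphine in water) under light ether anaesthesia. Tail withdrawal from 55 °C water, 10 s cutoff, tested 10–180 min post-injection. %MPE computed against pre-drug baseline. A50 with 95% confidence limits by linear regression at time of peak effect.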

Mus musculus [15] = assay: Antinociceptive activity in icv dosed ICR mouse assessed as warm-water tail-withdrawal latency by tail flick assay; type: functional; in short: as §3
Mus musculus [16] = assay: Antinociceptive activity in icv dosed ICR mouse assessed as warm-water tail-withdrawal latency by tail flick assay in presence of naloxone; type: functional, organism-based
[17] = target: T1, Kappa-type opioid receptor; assay: Agonist activity at human kappa opioid receptor expressed in CHO cells assessed as [35S]GTPgammaS binding at 10 uM by scintillation counting analysis; type: functional, cell-based; in short: as §2
[18] = target: T1, Kappa-type opioid receptor; assay: Binding affinity to kappa opioid receptor by radioligand binding assay
[19] = target: T3, Delta-type opioid receptor; assay: Binding affinity to delta opioid receptor by radioligand binding assay
In short: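 Membranes from CHO cells stably expressing human DOR; [³H]DADLE at ~2 nM, displaced by 10 drug concentrations. Incubated 2 h at 25 °C in 50 mM Tris-HCl pH 7.4 with protease inhibitors, ~30 µg protein; triplicates; filtration and scintillation counting. Nonspecific binding defined with 20 µM levallorphan. Three experiments pooled and fitted for IC50.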

Mu-type opioid receptor [20] = target: T2, Mu-type opioid receptor; assay: Binding affinity to mu opioid receptor by radioligand binding assay
Mus musculus [21] = assay: Antinociceptive activity in ICR mouse assessed as warm-water tail-withdrawal latency at 1 nmol, icv by tail flick assay; type: functional; in short: as §3
CHO [22] = assay: Activity at human MOR/mouse DOR expressed in CHO cells assessed as increase in forskolin-stimulated cAMP accumulation at 30 nM after drug exposure for 20 hrs followed by washout; type: functional, cell-based
In short: (§4)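 MOR/DOR co-expressing CHO cells (mouse N-cMyc DOR + human MOR) exposed 20 h to drug, then washed three times with serum-free medium and preincubated 20 min at 37 °C with IBMX 500 µM. Then 10 min at 37 °C with forskolin 100 µM/IBMX 500 µM, with or without 10 µM naloxone. Read-out was cAMP by [3H]cAMP–protein kinase binding against a standard curve. Mean of n=3.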

Mus musculus [23] = assay: Antinociceptive activity in icv dosed ICR mouse assessed as warm-water tail-withdrawal latency administered bid for 3 days; type: functional
[24] = Activity at human MOR/mouse DOR expressed in CHO cells assessed as inhibition of DAMGO-mediated forskolin-stimulated cAMP accumulation at 30 nM after 20 hrs by scintillation counting analysis; type: functional
In short: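 CHO cells stably co-expressing human MOR and cMyc-tagged mouse DOR were pretreated 20 h with 30 nM drug or medium, then washed. They were preincubated 20 min with 500 µM IBMX, then given 15 min with IBMX, 100 µM forskolin and graded DAMGO at 37 °C. cAMP was measured by [3H]cAMP–protein kinase binding against a standard curve.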

CHO [25] = assay: Activity at human MOR/mouse DOR expressed in CHO cells assessed as increase in forskolin-stimulated cAMP accumulation at 30 nM after drug exposure for 20 hrs followed by washout in the presence of naloxone; type: functional, cell-based; in short: as §4

T1 sequence (P41145 whole entry): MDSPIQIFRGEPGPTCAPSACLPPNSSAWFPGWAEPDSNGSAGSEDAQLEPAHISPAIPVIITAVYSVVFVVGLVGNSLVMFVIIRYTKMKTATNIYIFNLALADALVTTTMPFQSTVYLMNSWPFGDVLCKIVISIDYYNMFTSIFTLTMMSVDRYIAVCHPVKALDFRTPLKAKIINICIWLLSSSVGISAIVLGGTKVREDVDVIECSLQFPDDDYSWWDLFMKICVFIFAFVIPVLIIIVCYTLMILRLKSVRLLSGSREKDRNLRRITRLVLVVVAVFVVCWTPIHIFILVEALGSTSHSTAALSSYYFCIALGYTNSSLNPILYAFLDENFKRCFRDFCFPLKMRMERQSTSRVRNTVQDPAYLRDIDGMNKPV
T3 sequence (P41143 whole entry): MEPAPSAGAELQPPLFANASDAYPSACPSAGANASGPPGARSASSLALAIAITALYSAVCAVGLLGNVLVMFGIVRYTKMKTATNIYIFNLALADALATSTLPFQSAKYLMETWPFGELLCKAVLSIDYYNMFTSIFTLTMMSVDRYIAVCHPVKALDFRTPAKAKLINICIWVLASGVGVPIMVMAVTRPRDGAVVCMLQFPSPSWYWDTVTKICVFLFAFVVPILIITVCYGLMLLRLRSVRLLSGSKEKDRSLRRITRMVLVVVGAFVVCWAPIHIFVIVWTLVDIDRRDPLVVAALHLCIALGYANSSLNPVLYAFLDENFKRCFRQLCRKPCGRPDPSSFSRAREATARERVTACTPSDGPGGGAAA
T2 sequence (P35372 whole entry): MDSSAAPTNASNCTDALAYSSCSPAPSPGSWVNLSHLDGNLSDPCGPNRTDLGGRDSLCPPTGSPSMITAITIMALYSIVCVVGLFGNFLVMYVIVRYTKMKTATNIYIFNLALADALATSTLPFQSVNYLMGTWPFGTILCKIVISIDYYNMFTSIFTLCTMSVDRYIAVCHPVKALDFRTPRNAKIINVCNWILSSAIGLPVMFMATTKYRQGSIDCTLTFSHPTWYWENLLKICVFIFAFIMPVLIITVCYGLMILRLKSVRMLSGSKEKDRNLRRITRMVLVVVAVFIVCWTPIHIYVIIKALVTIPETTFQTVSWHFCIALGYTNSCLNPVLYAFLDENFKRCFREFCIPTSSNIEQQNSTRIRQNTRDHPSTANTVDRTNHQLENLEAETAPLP

SMILES | EC50 [2] [nM] | EC50 (Mu-type opioid receptor [3]) [nM] | Ke [4] [nM] | Ratio Ki (Homo sapiens [5]) | Ki (Mu-type opioid receptor [6]) [nM] | Emax [7] [%] | Ki [8] [nM] | Ki [9] [nM] | Emax (Mu-type opioid receptor [10]) [%] | Ratio Ki (Homo sapiens [11]) | Activity [12] | Activity (Mu-type opioid receptor [13]) | other results
CN1CC[C@]23c4c5ccc(O)c4O[C@H]2c2ncc(-c4ccc(Cl)cc4)cc2C[C@@]3(OC(=O)Cc2ccccc2)[C@H]1C5 | 109 | 87 | 3.38 | 18 | 1.43 | 36 | 0.97 | 17 | 122 | 1.5 |  |  | Emax [1]: 27%
O=C(Cc1ccccc1)O[C@@]12Cc3cc(-c4ccc(Cl)cc4)cnc3[C@@H]3Oc4c(O)ccc5c4[C@@]31CCN(CC1CC1)[C@@H]2C5 | 26 |  | 0.37 | 2.3 | 1.04 | 34 | 1.33 | 3.1 |  | 0.78 | inactive | inactive | 
CO[C@@]12Cc3cc(-c4ccc(Cl)cc4)cnc3[C@@H]3Oc4c(O)ccc5c4[C@@]31CCN(C)[C@@H]2C5 | 633 | 379 | 1.6 | 17 | 7.89 | 36 | 1.63 | 28 | 118 | 4.8 | inactive |  | %max (Mus musculus [14]): 98%; A50 (Mus musculus [15]): 1.44 nmol; Activity (Mus musculus [15]): Dose-dependent effect; Activity (Mus musculus [16]): inactive
Oc1ccc2c3c1O[C@H]1c4ncc(-c5ccc(Cl)cc5)cc4C=C4[C@@H](C2)N(CC2CC2)CC[C@]431 |  |  | 0.58 | 2.2 | 13 |  | 2.71 | 5.97 |  | 4.8 | inactive | inactive | Activity [17]: inactive
CO[C@@]12Cc3cc(-c4ccc(Cl)cc4)cnc3[C@@H]3Oc4c(O)ccc5c4[C@@]31CCN(CC1CC1)[C@@H]2C5 |  |  |  | 2.8 | 41.9 |  | 1.95 | 5.37 |  | 22 | inactive | inactive | 
Oc1ccc2c3c1O[C@H]1c4ncc(-c5ccc(Cl)cc5)cc4C[C@@]4(OCc5ccccc5)[C@@H](C2)N(CC2CC2)CC[C@]314 | 27 |  | 0.64 | 2.8 | 8.42 | 15 | 1.91 | 5.33 |  | 4.4 | inactive | inactive | 
CN1CC[C@]23c4c5ccc(O)c4O[C@H]2c2ncc(-c4ccc(Cl)cc4)cc2C[C@@]3(O)[C@H]1C5 |  |  |  |  |  |  |  |  |  |  |  |  | Ki [18]: 468 nM; Ki [19]: 3.9 nM; Ki (Mu-type opioid receptor [20]): 230 nM
CN1CC[C@]23c4c5ccc(O)c4O[C@H]2c2ncc(-c4ccc(Cl)cc4)cc2C[C@@]3(OC(=O)c2ccccc2)[C@H]1C5 |  | 4620 | 45 | 6.6 | 84 |  | 17 | 112 | 55 | 4.9 | inactive |  | Activity [17]: inactive
CN1CC[C@]23c4c5ccc(O)c4O[C@H]2c2ncc(-c4ccc(Cl)cc4)cc2C[C@@]3(OC/C=C/c2ccccc2)[C@H]1C5 |  | 4.27 |  | 1.4 | 0.41 |  | 1.14 | 1.55 | 130 | 0.36 |  |  | Emax [1]: 84%; A50 (Mus musculus [15]): 0.23 nmol; Activity (Mus musculus [15]): Dose-dependent effect; %max (Mus musculus [21]): 91%; Activity (Mus musculus [16]): inactive
O=C(CCc1ccccc1)O[C@@]12Cc3cc(-c4ccc(Cl)cc4)cnc3[C@@H]3Oc4c(O)ccc5c4[C@@]31CCN(CC1CC1)[C@@H]2C5 | 13 |  | 1.86 | 2.9 | 2.58 | 25 | 4.13 | 12 |  | 0.62 | inactive | inactive | 
Oc1ccc2c3c1O[C@H]1c4ncc(-c5ccc(Cl)cc5)cc4C[C@@]4(OCCCc5ccccc5)[C@@H](C2)N(CC2CC2)CC[C@]314 |  |  | 0.091 |  |  |  |  |  | 72 |  | inactive |  | Activity (CHO [22]): inactive; A50 (Mus musculus [15]): 0.35 nmol; Activity (Mus musculus [15]): Dose-dependent effect; Activity [17]: inactive; A50 (Mus musculus [23]): 2.78 nmol; %max (Mus musculus [21]): 75%; Activity (Mus musculus [16]): inactive; Emax at 0.03 µM [24]: 40%; Activity (CHO [25]): inactive
Oc1ccc2c3c1O[C@H]1c4ncc(-c5ccc(Cl)cc5)cc4C[C@@]4(O)[C@@H](C2)N(CC2CC2)CC[C@]314 |  |  |  |  |  |  |  |  |  |  |  |  | Ki [18]: 20 nM; Ki [19]: 2.2 nM; Ki (Mu-type opioid receptor [20]): 51 nM
CN1CC[C@]23c4c5ccc(O)c4O[C@H]2c2ncc(-c4ccc(Cl)cc4)cc2C[C@@]3(OCc2ccccc2)[C@H]1C5 | 215 | 301 | 4.54 | 28 | 4.69 | 32 | 1.78 | 49 | 119 | 2.6 |  |  | Emax [1]: 52%
Oc1ccc2c3c1O[C@H]1c4ncc(-c5ccc(Cl)cc5)cc4C[C@@]4(OC/C=C/c5ccccc5)[C@@H](C2)N(CC2CC2)CC[C@]314 |  |  |  | 0.89 | 3.03 |  | 3.74 | 3.31 |  | 0.81 | inactive | inactive | 
O=C(O[C@@]12Cc3cc(-c4ccc(Cl)cc4)cnc3[C@@H]3Oc4c(O)ccc5c4[C@@]31CCN(CC1CC1)[C@@H]2C5)c1ccccc1 |  |  | 218 | 1.3 | 192 |  | 87 | 117 |  | 2.2 | inactive | inactive | Activity [17]: inactive
CN1CC[C@]23c4c5ccc(O)c4O[C@H]2c2ncc(-c4ccc(Cl)cc4)cc2C[C@@]3(OC(=O)CCc2ccccc2)[C@H]1C5 | 136 | 48 | 1.64 | 4.6 | 0.94 | 16 | 0.96 | 4.41 | 105 | 0.98 |  |  | Emax [1]: 59%
